Source: PubChem
In the library only some 3.1% were active in any assay of this set; here they are far more common.
CHO parental Ca: counter-screen for OX1R antagonists: effect in parental CHO cells | parental CHO-K1, ATP-induced calcium, Fluo-8 fluorescence | inhibition, % at 5.6 µM | hit rate 0.63% among 330,000;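 active = inhibition above that plate's mean sample inhibition plus 3 SD, cut at about 26% in these data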
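test system = CHO parental line | reagent = ATP stimulus | measured by = intracellular calcium via Fluo-8 no-wash fluorescent dye | control set = ATP and no-ATP DMSO wells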
GPR7 antag: human neuropeptides B/W receptor 1 antagonism; P48145; GPR7-expressing cells, fluorescence antagonist assay; inhibition, % at 4.4 µM; hit rate 1.1% among 290,000; in the data active = inhibition above about 16%, passing the limit was not always enough;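 also: cells stimulated with the agonist NPW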
GalR3 antag: antagonists of human GalR3. inhibition, % at 3 µM. hit rate 0.44% among 360,000. HEK293 GalR3-CNG cAMP membrane potential fluorescence; galR3 body fused to GalR1 C-terminus;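 active = inhibition above the screen-wide average plus 3 SD, cut at about 13% in these data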;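 also: forskolin and galanin both at EC90 stimulate the cells; cAMP rise reported by CNG channel membrane potential dye signal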
Target sequence (O60755 1-299 limits assumed): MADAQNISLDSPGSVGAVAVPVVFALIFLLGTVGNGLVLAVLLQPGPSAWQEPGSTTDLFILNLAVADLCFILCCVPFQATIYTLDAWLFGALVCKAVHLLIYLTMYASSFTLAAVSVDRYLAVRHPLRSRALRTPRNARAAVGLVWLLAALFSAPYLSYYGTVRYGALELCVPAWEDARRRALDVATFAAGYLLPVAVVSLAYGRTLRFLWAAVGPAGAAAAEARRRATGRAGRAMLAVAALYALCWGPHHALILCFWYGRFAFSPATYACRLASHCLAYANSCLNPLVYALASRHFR
OX1R antag-1: blocks the human orexin 1 receptor | CHO/OX1R cells, Fluo-8 calcium fluorescence, orexin A | hit rate 0.43% among 330,000 | O43613 | inhibition, % at 5 µM;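 active = inhibition above its plate's threshold, mean inhibition of all tested compounds on the plate plus 3 SD, cut at about 37% in these data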
OX1R antag-2: antagonists of human orexin 1 receptor (OX1R); O43613; OX1R-expressing cells, FRET antagonist read-out; inhibition, % at 6.6 µM; hit rate 1.8% among 330,000; AID 485270; in the data active = inhibition mostly above about 38%, no sharp cut-off; inactive = mostly below about 40%
GalR3 antag conf: confirmation of human galanin receptor 3 antagonists. shares compounds with GalR3 antag. HEK293 GalR3 CNG cAMP biosensor, membrane potential fluorescence; galR3 fused to GalR1 carboxy tail; challenged with forskolin and galanin at EC90. inhibition, % at 3 µM. hit rate 59% among 1,600. AID 652245;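 active = inhibition above the primary screen's cutoff, the mean inhibition of all screened compounds plus 3 SD, cut at about 13% in these data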
HEK-CNG parental: parental cell agonism counter-screen for GalR3 antagonists. shares compounds with GalR3 antag. HEK293-CNG parental cells, cAMP membrane potential fluorescence; normalised: DMSO wells 0%, forskolin wells 100%. activation, % at 3 µM. hit rate 10% among 1,600. AID 652268; in the data active = activation above about 1.3%
Each line names hits and unclear results; the compound was inactive in the other large screens (follow-up assays come after a bar, where shown).

C=CCSc1nc2c(c(-c3ccsc3)c1C#N)CN(C)CC2	none
CCNCC(O)c1cccc(O)c1 (centres undefined)	GalR3 antag 54 | GalR3 antag conf 68 | HEK-CNG parental inactive
CN(C)c1ccc(/C=C/C=C/c2sc3ccccc3[n+]2C)cc1	none
CCOC(=O)[C@]12Cc3cc(C)ccc3[C@H]1N(C1CCCCC1)C(=O)c1cc(OC)ccc12	GalR3 antag 38 (no result: CHO parental Ca, GPR7 antag, OX1R antag-1, OX1R antag-2) | GalR3 antag conf 47 | HEK-CNG parental 3.3
CC[n+]1c(/C=C/C=C/c2ccc(N(C)C)cc2)sc2ccccc21	CHO parental Ca 33, GalR3 antag 19, OX1R antag-2 75 | GalR3 antag conf 74 | HEK-CNG parental 3.5
Cc1cccc(C)c1N1CCN(c2c(C)cccc2C)CC1	none (no result: CHO parental Ca, OX1R antag-1, OX1R antag-2)
CC(Cc1ccc(O)cc1)NCC(O)c1cc(O)cc(O)c1 (centres undefined)	none (no result: GPR7 antag, GalR3 antag)
Cc1ccc(/C=C2\C(=O)NC(=O)N(CC3CCCO3)C2=O)s1 (centres undefined)	GalR3 antag 16 | GalR3 antag conf inactive | HEK-CNG parental inactive
CCN(CC)c1ccc(/C=C2\C(=O)NC(=O)N(CC3CCCO3)C2=O)cc1 (centres undefined)	none
O=c1[nH]c2ccccc2n1C1CCN(C(CCc2ccccc2)c2nnnn2-c2ccc3c(c2)OCCO3)CC1 (centres undefined)	GalR3 antag 21 (no result: CHO parental Ca, GPR7 antag, OX1R antag-1, OX1R antag-2) | GalR3 antag conf 17 | HEK-CNG parental inactive
CC12CCC3C(CCC4CC(=O)OCC43C)C1CCC2O (centres undefined)	none (no result: CHO parental Ca, GPR7 antag, OX1R antag-1, OX1R antag-2)
